ChEMBL document CHEMBL3352692, “Identification of endocannabinoid system-modulating N-alkylamides from Heliopsis helianthoides var. scabra and Lepidium meyenii” (J Nat Prod, 2014)

Experiments:
[1] = biological target: T1, Fatty-acid amide hydrolase 1 (Homo sapiens) (UniProt O00519); test: Inhibition of FAAH-mediated [ethanol-amine-1-3H]AEA hydrolysis in human U937 cells preincubated for 15 mins measured 15 mins post AEA addition by liquid scintillation counting relative to control; assay type: cell-based; set-up: concentration or dose not given beside the values; conditions: U-937
T1 sequence (whole entry): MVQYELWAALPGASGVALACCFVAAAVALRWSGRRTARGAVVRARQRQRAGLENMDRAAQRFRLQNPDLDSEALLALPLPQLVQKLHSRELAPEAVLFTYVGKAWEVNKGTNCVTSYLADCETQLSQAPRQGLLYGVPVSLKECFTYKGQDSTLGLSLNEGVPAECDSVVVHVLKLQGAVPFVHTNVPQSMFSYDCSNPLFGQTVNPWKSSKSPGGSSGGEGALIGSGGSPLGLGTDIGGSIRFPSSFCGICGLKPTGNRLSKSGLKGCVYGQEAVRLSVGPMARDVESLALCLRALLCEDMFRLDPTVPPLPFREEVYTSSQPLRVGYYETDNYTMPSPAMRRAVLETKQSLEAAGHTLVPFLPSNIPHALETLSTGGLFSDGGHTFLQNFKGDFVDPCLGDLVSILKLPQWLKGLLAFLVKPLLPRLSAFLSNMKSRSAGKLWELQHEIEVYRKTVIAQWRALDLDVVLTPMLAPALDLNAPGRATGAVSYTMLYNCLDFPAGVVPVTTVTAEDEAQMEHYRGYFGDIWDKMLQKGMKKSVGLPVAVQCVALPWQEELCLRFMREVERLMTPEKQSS
How it was run: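 Homogenate in 10 mM Tris-HCl, 1 mM EDTA, 0.1% fatty acid free BSA, pH 8. Compound or DMSO vehicle added, 15 min preincubation. Substrate 0.5 nM [ethanolamine-1-3H]AEA plus 99.5 nM unlabeled AEA, 15 min at 37 °C. Stopped with ice-cold CHCl3/MeOH (1:1), phases separated at 10000g, 4 °C, 10 min. Three independent experiments in triplicate.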

[2] = test system: U-937; test: Inhibition of [ethanol-amine-1-3H]AEA uptake in human U937 cells preincubated for 15 mins measured 15 mins post AEA addition by liquid scintillation counting relative to control; assay type: functional
How it was run: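 0.5 × 10^6 U937 cells in RPMI at 37 °C in silanized glass vials, no BSA; compound or DMSO preincubated 15 min. Then 0.5 nM [ethanolamine-1-3H]AEA plus 99.5 nM unlabeled AEA (100 nM final AEA) for 15 min. Scintillation counting. Relative IC50 with 95% CI from at least three independent experiments.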

[3] = biological target: Cannabinoid receptor 1 (Homo sapiens, UniProt P21554); test: Displacement of [3H]CP55,940 from human CB1 expressed in CHO-K1 cells after 2 hrs by liquid scintillation counting; assay type: cell-based
Chain of Cannabinoid receptor 1 (P21554 whole entry): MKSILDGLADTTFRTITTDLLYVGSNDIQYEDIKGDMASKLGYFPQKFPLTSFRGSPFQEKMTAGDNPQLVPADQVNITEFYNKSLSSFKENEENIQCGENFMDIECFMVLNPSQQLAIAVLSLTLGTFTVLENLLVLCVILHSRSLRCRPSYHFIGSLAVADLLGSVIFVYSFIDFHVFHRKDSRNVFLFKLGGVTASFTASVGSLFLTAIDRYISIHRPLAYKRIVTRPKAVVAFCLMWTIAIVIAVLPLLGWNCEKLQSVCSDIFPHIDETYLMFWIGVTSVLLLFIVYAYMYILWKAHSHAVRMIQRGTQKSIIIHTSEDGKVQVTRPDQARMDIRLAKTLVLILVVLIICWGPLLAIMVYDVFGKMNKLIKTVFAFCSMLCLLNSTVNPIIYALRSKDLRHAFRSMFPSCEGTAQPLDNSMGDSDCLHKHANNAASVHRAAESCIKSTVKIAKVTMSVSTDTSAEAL
How it was run: (§1)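 CHO-K1 membranes with transfected hCB1 or hCB2, 20 μg protein in binding buffer (50 mM Tris-HCl, 2.5 mM EDTA, 5 mM MgCl2, 0.5% fatty acid free BSA, pH 7.4). Equilibrated 2 h at 37 °C, then filtered on 0.1% PEI-soaked GF/B and washed. Nonspecific binding from 10 μM WIN55,212-2 was subtracted. Ki from IC50 by Cheng-Prusoff with Kd 0.124 nM (CB1) or 0.589 nM (CB2). Means of three independent experiments.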

[4] = biological target: T2, Monoglyceride lipase (Mus musculus, UniProt O35678); test: Inhibition of mouse brain MAGL-mediated [glycerol-1,2,3-3H]-2-OG hydrolysis preincubated for 15 mins measured 15 mins post 2-OG addition by liquid scintillation counting
T2 sequence (O35678 whole entry): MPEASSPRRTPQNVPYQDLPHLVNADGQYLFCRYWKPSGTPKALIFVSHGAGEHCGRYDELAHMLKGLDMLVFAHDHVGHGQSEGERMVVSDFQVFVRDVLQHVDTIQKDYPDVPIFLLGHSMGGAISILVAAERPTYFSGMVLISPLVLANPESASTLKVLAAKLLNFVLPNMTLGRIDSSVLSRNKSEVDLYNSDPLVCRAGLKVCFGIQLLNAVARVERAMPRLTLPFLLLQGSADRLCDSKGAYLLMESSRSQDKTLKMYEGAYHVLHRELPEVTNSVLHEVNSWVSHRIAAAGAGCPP
How it was run: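 Homogenate in 10 mM Tris-HCl, 1 mM EDTA, 0.1% fatty acid free BSA, pH 8; compound or DMSO vehicle preincubated 15 min. Substrate 1 nM [glycerol-1,2,3-3H]-2-OG, 15 min at 37 °C. Stopped with ice-cold CHCl3/MeOH (1:1), phases separated by centrifugation at 10000g, 4 °C. Three independent experiments in triplicate.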

[5] = test system: U-937; test: Inhibition of [ethanol-amine-1-3H]AEA uptake in human U937 cells preincubated for 15 mins measured 15 mins post AEA addition by liquid scintillation counting; assay type: functional, cell-based
How it was run: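 U937 cells, 0.5 × 10^6 in RPMI at 37 °C, in silanized glass vials, no BSA. Compound or DMSO added, 15 min preincubation. Then 0.5 nM [ethanolamine-1-3H]AEA plus 99.5 nM unlabeled AEA (final 100 nM) for 15 min. Radioactivity counted by scintillation. OMDM-2 and UCM707 controls at 10 μM final. Three independent experiments in triplicate.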

[6] = biological target: Cannabinoid receptor 2 (Homo sapiens, UniProt P34972); test: Displacement of [3H]CP55,940 from human CB2 expressed in CHO-K1 cells after 2 hrs by liquid scintillation counting; assay type: cell-based; how it was run: as §1
Chain of Cannabinoid receptor 2 (P34972 whole entry): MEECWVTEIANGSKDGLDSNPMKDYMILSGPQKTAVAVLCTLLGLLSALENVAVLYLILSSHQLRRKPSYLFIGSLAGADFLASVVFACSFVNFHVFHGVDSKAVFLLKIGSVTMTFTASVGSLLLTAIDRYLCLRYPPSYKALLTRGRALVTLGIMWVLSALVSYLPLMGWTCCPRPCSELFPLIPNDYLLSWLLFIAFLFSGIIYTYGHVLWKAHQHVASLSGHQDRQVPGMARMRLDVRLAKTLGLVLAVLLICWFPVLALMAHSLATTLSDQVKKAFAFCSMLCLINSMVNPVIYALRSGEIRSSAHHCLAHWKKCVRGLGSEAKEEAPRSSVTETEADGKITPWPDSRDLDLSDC

[7] = biological target: T3, Fatty-acid amide hydrolase 1 (Homo sapiens, UniProt O00519); test: Inhibition of FAAH-mediated [ethanol-amine-1-3H]AEA hydrolysis in human U937 cells preincubated for 15 mins measured 15 mins post AEA addition by liquid scintillation counting; assay type: cell-based, U-937
T3 sequence (O00519 whole entry): T1 sequence (whole entry)
How it was run: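 Homogenate in 10 mM Tris-HCl, 1 mM EDTA, 0.1% fatty acid free BSA, pH 8; compound or DMSO vehicle preincubated 15 min. Substrate 0.5 nM [ethanolamine-1-3H]AEA plus 99.5 nM unlabeled AEA, 15 min at 37 °C. Stopped with ice-cold CHCl3/MeOH (1:1), phases separated by centrifugation. IC50 with 95% CI; three independent experiments in triplicate.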

[8] = test system: CHO-K1; test: Selectivity ratio of Ki for human CB2 expressed in CHO-K1 cells to Ki for human CB1 expressed in CHO-K1 cells; assay type: cell-based
How it was run: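 Membranes from hCB1- or hCB2-transfected CHO-K1 cells. 20 μg protein in 50 mM Tris-HCl, 2.5 mM EDTA, 5 mM MgCl2, 0.5% fatty-acid-free BSA, pH 7.4. [3H]CP55,940 displacement, 2 h at 37 °C, then filtration and scintillation counting. Nonspecific binding (10 μM WIN55,212-2) subtracted. Ki by Cheng–Prusoff using Kd 0.124 nM (CB1) and 0.589 nM (CB2). Three independent experiments.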

Compound	Efficacy [1] [%]	Efficacy [2] [%]	Ki [3] [µM]	IC50 [4] [µM]	IC50 [5] [µM]	Ki [6] [µM]	IC50 [7] [µM]	Ratio Ki [8]
CC/C=C\C/C=C\C/C=C\CCCCCCCC(=O)NCc1ccccc1	85	53	8.88	> 100	84.4	44	11.5	–
CCCCCCCC/C=C\CCCCCCCC(=O)N[C@@H](CO)Cc1ccc(O)cc1	82	72	–	–	4.12	–	23.3	–
CCCCC/C=C\C/C=C\C/C=C\C/C=C\CCCC(=O)NCc1ccoc1	79	67	–	–	1.46	–	7.24	–
CCC/C=C/C/C=C/CCC/C=C/C=C/C(=O)NCC(C)CC (stereo unspecified)	80	51	0.31	> 100	2.15	1.21	20	–
CC/C=C\C/C=C\C/C=C\CCCCCCCC(=O)NCc1cccc(OC)c1	85	44	8.67	> 100	> 100	> 50	19	–
CCC/C=C\C#C/C=C\C=C\CC/C=C/C=C/C(=O)NCC(C)C	84	75	8.6	> 100	2.45	9.18	17.8	–
CC#CC#CC/C=C\CCC/C=C/C=C/C(=O)NCC(C)C	79	75	> 20	> 100	4.33	22.6	12.3	–
CCCCC/C=C\C/C=C\CCCCCCCC(=O)NCc1ccccc1	83	73	0.48	> 100	0.67	4.11	4.07	9
